Data: ChEMBL document CHEMBL1124106, “Synthesis of diethylenetriaminepentaacetic acid conjugated inulin and utility for cellular uptake of liposomes” (J Med Chem, 1988)
Where “and” joins values, the source holds several entries; their conditions need not be identical. Equal entries are not always repeated.

Assays:
Mus musculus [1] = test: Biodistribution of compound in mice intestine after 1 hr of intravenous injection; type: ADME, organism-based; conditions: in vivo
Method in brief: (§1)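 BALB/c mice (about 25 g), n = 4. Free ¹¹¹In- or ⁶⁷Ga-labeled compound (50–100 μL, about 100 000 cpm) was injected into a tail vein. Mice were held in separate cages and killed by cervical dislocation, with blood and cumulative excreta collected. Tissues were rinsed, blotted, weighed and γ-counted, with blood background subtracted (blood volume 8.0%). Values are % injected dose ± SD.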

Mus musculus [2] = test: Biodistribution in mice spleen, after 48 hr of intravenous administration of 1-2 ug of compound (entrapped in bovine brain sphingomyelin/ cholesterol multilamellar vehicles); type: ADME, organism-based; conditions: in vivo
Method in brief: (§2)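 BALB/c mice (about 25 g), 3–5 per group, given 50–100 μL tail-vein injection of 111In-labeled conjugate entrapped in SM/CH (2:1 mol/mol) multilamellar vesicles, approx. 100 000 cpm; dose 1–2 μg phospholipid/g body weight. Killed by cervical dislocation at set times; blood, cumulative excretion and rinsed, blotted, weighed tissues γ-counted, blood background subtracted. Result is % injected dose ± SD.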

[3] = Biodistribution in mice excretion, after 12 hr of intravenous administration of 1-2 ug of compound (entrapped in bovine brain sphingomyelin/ cholesterol multilamellar vehicles); type: ADME, organism-based; conditions: mouse, excretion (excreta, not specified further), read-out: ID; method in brief: as §2
Mus musculus [4] = test: Biodistribution of compound in mice spleen after 21 hr of intravenous injection; type: ADME, organism-based; conditions: in vivo; method in brief: as §1
Mus musculus [5] = test: Biodistribution in mice skin, after 48 hr of intravenous administration of 1-2 ug ofcompound (entrapped in bovine brain sphingomyelin/ cholesterol multilamellar vehicles); type: ADME, organism-based, Zone of skin; conditions: in vivo; method in brief: as §2
[6] = (§3) Biodistribution of compound in mice excretion after 1 hr of intravenous injection; type: ADME, organism-based; conditions: mouse, excretion (excreta, not specified further), read-out: ID; method in brief: as §1
Mus musculus [7] = test: as §3; type: ADME, organism-based; conditions: in vivo, 1 h; method in brief: as §1
Mus musculus [8] = test: Biodistribution in mice blood, after 12 hr of intravenous administration of 1-2 ug of compound (entrapped in bovine brain sphingomyelin/ cholesterol multilamellar vehicles); type: ADME, organism-based; conditions: in vivo; method in brief: as §2
Mus musculus [9] = test: Biodistribution of compound in mice kidneys after 21 hr of intravenous injection; type: ADME, organism-based, Kidney; conditions: in vivo; method in brief: as §1
Mus musculus [10] = test: Biodistribution of compound in mice tail after 1 hr of intravenous injection; type: ADME, organism-based; conditions: in vivo; method in brief: as §1
Mus musculus [11] = test: Biodistribution in mice leg muscle, after 12 hr of intravenous administration of 1-2 ug of compound (entrapped in bovine brain sphingomyelin/ cholesterol multilamellar vehicles); type: ADME, organism-based, Muscle tissue; conditions: in vivo; method in brief: as §2
Mus musculus [12] = test: Biodistribution in mice kidneys, after 24 hr of intravenous administration of 1-2 ug of compound (entrapped in bovine brain sphingomyelin/ cholesterol multilamellar vehicles); type: ADME, organism-based, Kidney; conditions: in vivo; method in brief: as §2
Mus musculus [13] = test: Biodistribution in mice kidneys, after 12 hr of intravenous administration of 1-2 ug of compound (entrapped in bovine brain sphingomyelin/ cholesterol multilamellar vehicles); type: ADME, organism-based, Kidney; conditions: in vivo; method in brief: as §2
Mus musculus [14] = test: Biodistribution of compound in mice intestine after 21 hr of intravenous injection; type: ADME, organism-based; conditions: in vivo; method in brief: as §1
Mus musculus [15] = test: Biodistribution in mice intestine, after 48 hr of intravenous administration of 1-2 ug of compound (entrapped in bovine brain sphingomyelin/ cholesterol multilamellar vehicles); type: ADME, organism-based; conditions: in vivo; method in brief: as §2
Mus musculus [16] = test: Biodistribution in mice liver, after 48 hr of intravenous administration of 1-2 ug ofcompound (entrapped in bovine brain sphingomyelin/ cholesterol multilamellar vehicles); type: ADME, organism-based; conditions: in vivo; method in brief: as §2
Mus musculus [17] = test: Biodistribution in mice stomach, after 48 hr of intravenous administration of 1-2 ug of compound (entrapped in bovine brain sphingomyelin/ cholesterol multilamellar vehicles); type: ADME, organism-based; conditions: in vivo
Method in brief: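 BALB/c mice (about 25 g), groups of 2–5. Compound ¹¹¹In-loaded into SM/CH (2:1, mol/mol) multilamellar vesicles, given as a single tail-vein injection. Lipid dose was 1–2 μg phospholipid/g body weight, in 50–100 μL carrying about 100 000 cpm. Mice were killed by cervical dislocation. Organs were rinsed, blotted, weighed and γ-counted, with blood background subtracted. Values are % injected dose ± SD.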

Mus musculus [18] = test: Biodistribution in mice heart, after 24 hr of intravenous administration of 1-2 ug of compound (entrapped in bovine brain sphingomyelin/ cholesterol multilamellar vehicles); type: ADME, organism-based; conditions: in vivo; method in brief: as §2
Mus musculus [19] = test: Biodistribution in mice skin, after 24 hr of intravenous aadministration of 1-2 ug of compound (entrapped in bovine brain sphingomyelin/ cholesterol multilamellar vehicles); type: ADME, organism-based, Zone of skin; conditions: in vivo; method in brief: as §2
Mus musculus [20] = test: Biodistribution in mice leg muscle, after 1 hr of intravenous administration of 1-2 ug ofcompound (entrapped in bovine brain sphingomyelin/ cholesterol multilamellar vehicles); type: ADME, organism-based, Muscle tissue; conditions: in vivo; method in brief: as §2
Mus musculus [21] = test: Biodistribution in mice liver, after 12 hr of intravenous administration of 1-2 ug of compound (entrapped in bovine brain sphingomyelin/ cholesterol multilamellar vehicles); type: ADME, organism-based; conditions: in vivo; method in brief: as §2
Mus musculus [22] = test: Biodistribution in mice kidneys, after 1 hr of intravenous administration of 1-2 ug of compound (entrapped in bovine brain sphingomyelin/ cholesterol multilamellar vehicles); conditions: in vivo
Mus musculus [23] = test: Biodistribution in mice leg muscle, after 48 hr of intravenous administration of compound (entrapped in bovine brain sphingomyelin/ cholesterol multilamellar vehicles); type: ADME, organism-based, Muscle tissue; conditions: in vivo; method in brief: as §2
Mus musculus [24] = test: Biodistribution in mice brain, after 24 hr of intravenous administration of 1-2 ug of compound (entrapped in bovine brain sphingomyelin/ cholesterol multilamellar vehicles); type: ADME, organism-based; conditions: in vivo; method in brief: as §2
Mus musculus [25] = test: Biodistribution in mice carcass, after 48 hr of intravenous administrating 1-2 ug of compound (entrapped in bovine brain sphingomyelin/ cholesterol multilamellar vehicles); type: ADME, organism-based; conditions: in vivo; method in brief: as §2
Mus musculus [26] = test: Biodistribution in mice brain, after 1 hr of intravenous administrating 1-2 ug of compound (entrapped in bovine brain sphingomyelin/ cholesterol multilamellar vehicles); type: ADME, organism-based; conditions: in vivo; method in brief: as §2
Mus musculus [27] = test: Biodistribution in mice skin, after 1 hr of intravenous administration of 1-2 ug of compound (entrapped in bovine brain sphingomyelin/ cholesterol multilamellar vehicles); type: ADME, organism-based, Zone of skin; conditions: in vivo; method in brief: as §2
Mus musculus [28] = test: Biodistribution of compound in mice carcass after 21 hr of intravenous injection; type: ADME, organism-based; conditions: in vivo; method in brief: as §1
Mus musculus [29] = test: Biodistribution in mice skin, after 12 hr of intravenous administration of 1-2 ug of compound (entrapped in bovine brain sphingomyelin/ cholesterol multilamellar vehicles); type: ADME, organism-based, Zone of skin; conditions: in vivo; method in brief: as §2
Mus musculus [30] = test: Biodistribution of compound in mice spleen after 0.17 hr of intravenous injection; type: ADME, organism-based; conditions: in vivo; method in brief: as §1
Mus musculus [31] = test: Biodistribution of compound in mice intestine after 0.17 hr of intravenous injection; type: ADME, organism-based; conditions: in vivo; method in brief: as §1
Mus musculus [32] = test: Biodistribution of compound in mice liver after 0.17 hr of intravenous injection; type: ADME, organism-based; conditions: in vivo; method in brief: as §1
[33] = Biodistribution in mice excretion, after 24 hr of intravenous administration of 1-2 ug of ofcompound (entrapped in bovine brain sphingomyelin/ cholesterol multilamellar vehicles); type: ADME, organism-based; conditions: mouse, excretion (excreta, not specified further), read-out: ID; method in brief: as §2
Mus musculus [34] = test: Biodistribution of compound in mice blood after 1 hr of intravenous injection; type: ADME, organism-based; conditions: in vivo; method in brief: as §1
Mus musculus [35] = test: Biodistribution in mice spleen, after 24 hr of intravenous administration of 1-2 ug of compound (entrapped in bovine brain sphingomyelin/ cholesterol multilamellar vehicles); type: ADME, organism-based; conditions: in vivo; method in brief: as §2
Mus musculus [36] = test: Biodistribution in mice fat, after 24 hr of intravenous administration of 1-2 ug of compound (entrapped in bovine brain sphingomyelin/ cholesterol multilamellar vehicles); type: ADME, organism-based; conditions: in vivo; method in brief: as §2
Mus musculus [37] = test: Biodistribution of compound in mice spleen after 1 hr of intravenous injection; type: ADME, organism-based; conditions: in vivo; method in brief: as §1
Mus musculus [38] = test: Biodistribution of compound in mice blood after 0.17 hr of intravenous injection; type: ADME, organism-based; conditions: in vivo; method in brief: as §1
Mus musculus [39] = test: Biodistribution of compound in mice carcass after 0.17 hr of intravenous injection; type: ADME, organism-based; conditions: in vivo; method in brief: as §1

NCCNC(=O)CN(CCN(CCN(CC(=O)O)CC(=O)O)CC(=O)O)CC(=O)O
ID (Mus musculus [1]): 0.8% and 1.4% | ID (Mus musculus [2]): 2.9% | dose excreted at 12 h [3]: 0% | ID (Mus musculus [4]): 0.1% | ID (Mus musculus [5]): 2.8% | dose excreted at 1 h [6]: 50.7% | ID (Mus musculus [7]): 50% | ID (Mus musculus [8]): 0.5% | ID (Mus musculus [9]): 0.8% and 0.9% | ID (Mus musculus [10]): 2% | ID (Mus musculus [11]): 0.4% | ID (Mus musculus [12]): 0.5% | ID (Mus musculus [13]): 0.4% | ID (Mus musculus [14]): 2.2% and 5.8% | ID (Mus musculus [15]): 0.6% | ID (Mus musculus [16]): 62.4% | ID (Mus musculus [17]): 0% | ID (Mus musculus [18]): 0% | ID (Mus musculus [19]): 2% | ID (Mus musculus [20]): 0.3% | ID (Mus musculus [21]): 73.6% | ID (Mus musculus [22]): 0.5% | ID (Mus musculus [23]): 0.3% | ID (Mus musculus [24]): 0.2% | ID (Mus musculus [25]): 1.3% | ID (Mus musculus [26]): 0% | ID (Mus musculus [27]): 1.6% | ID (Mus musculus [28]): 0.8% and 3% | ID (Mus musculus [29]): 1.1% | ID (Mus musculus [30]): 0.2% and 0.1% | ID (Mus musculus [31]): 2.2% and 2.4% | ID (Mus musculus [32]): 0.6% and 1.3% | dose excreted at 24 h [33]: 0% | ID (Mus musculus [34]): 1.1% and 4.5% | ID (Mus musculus [35]): 1.9% | ID (Mus musculus [36]): 0.4% | ID (Mus musculus [37]): 0.1% and 0% | ID (Mus musculus [38]): 21.1% and 20.9% | ID (Mus musculus [39]): 14.2% and 19.3%
